# The source made the active and inactive calls. No cut-off for these calls is given here. Where a SMILES comes first, the peptide text is derived from it. [ ]: non-standard residue; d: D form. 3Abz = Nc1cccc(C(=O)O)c1; Orn = NCCC[CH](N)C(=O)O
# Columns and labels:
# Escherichia coli [1] = assay: Antibacterial activity against Escherichia coli MTCC 723 assessed as growth inhibition after 18 hrs by CLSI microdilution broth assay; format: functional; details: MTCC 723, 18 h
# [2] = Retention time of the compound by HPLC analysis; format: physicochemical
# In short: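 Analytical RP-HPLC on a C18 column (5 µm, 4.6 × 250 mm) at room temperature. Run a linear gradient of 0.5-60% acetonitrile containing 0.05% TFA against water containing 0.05% TFA at 0.5 mL/min.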
# [3] = Membrane permeabilization in mammalian membrane model consisting large unilamellar vesicle of dipalmitoylphosphatidylcholine:cholesterol at ratio of 10:1 assessed as calcein release at 15 ug/ml after 5 mins by fluorescence assay; format: cell membranes
# In short: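 LUVs of DPPC/cholesterol 10:1 (w/w) loaded with calcein, extruded through 100 nm filters, and cleared of free dye on Sephadex G-50. Diluted to 40 µM lipid in calcein-free buffer (150 mM NaCl, 0.1 mM EDTA). Calcein release read at ex 490/em 520 nm, normalized to Triton X-100 lysis.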
# Lipid bilayer [4] = assay: Membrane permeabilization in bacterial membrane model consisting large unilamellar vesicle of dipalmitoylphosphatidylcholine:dipalmitoylphosphatidylglycerol at ratio of 7:3 assessed as calcein release after 5 mins by fluorescence assay; format: cell membranes
# In short: (§1)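 LUVs of DPPC:DPPG 7:3 (w/w) loaded with 70 mM calcein (150 mM NaCl, 0.1 mM EDTA, pH 7.4). Made by freeze-thaw and extrusion through 100 nm filters; free dye removed on Sephadex G-50; diameter 110-130 nm. Diluted to 40 µM lipid and exposed to 5-15 µg/mL compound. Fluorescence read at ex 490/em 520 nm each minute for 20 min, then every 10 min. Triton X-100 defined 100% release.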
# [5] = Induction of hemolysis in human RBC assessed as hemoglobin release after 1 hr by microtiter plate reader analysis; format: cell-based, Erythrocyte; details: for HC10: erythrocyte, 1 h; for HC50 at 1 h: red blood cells
# In short: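 Freshly isolated human RBCs washed three times in PBS (35 mM phosphate, 150 mM NaCl, pH 7.2) and used as a 4% (v/v) suspension. Mixed 1:1 with twofold serial dilutions of compound, incubated 1 h at 37 °C without agitation, then centrifuged. Supernatant A540 read. PBS defined 0% and 1% Triton X-100 defined 100% lysis; HC50 and HC10 derived.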
# Bacillus subtilis = assay: Antibacterial activity against Bacillus subtilis MTCC 2763 assessed as growth inhibition after 18 hrs by CLSI microdilution broth assay; format: functional; details: MTCC 2763, 18 h
# Staphylococcus aureus [6] = assay: Antibacterial activity against Staphylococcus aureus MTCC 3160 assessed as growth inhibition treated for 16 days by two-fold dilution assay; format: functional, organism-based
# [7] = tested on: Staphylococcus epidermidis; assay: Antibacterial activity against methicillin-resistant Staphylococcus epidermidis ATCC 51625 assessed as growth inhibition after 18 hrs by CLSI microdilution broth assay; format: functional; details: ATCC 51625, 18 h
# In short: (§2)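 Modified CLSI broth microdilution in Mueller-Hinton broth. Wells held 90 µL of about 2 × 10^5 CFU/mL inoculum plus 10 µL of serially diluted peptidomimetic, range 0.7-100 µg/mL. Plates were incubated overnight with agitation at 37 °C and absorbance read at 600 nm after 18 h. Controls: inoculum without compound, and uninoculated broth. Run in triplicate.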
# Staphylococcus aureus [8] = assay: Antibacterial activity against Staphylococcus aureus MTCC 3160 assessed as growth inhibition after 18 hrs by CLSI microdilution broth assay; format: functional; details: MTCC 3160, 18 h
# Escherichia coli [9] = assay: Bactericidal activity against Escherichia coli MTCC 723 assessed as number of bacteria at 4 times MIC measured within 30 mins by time kill assay (reference value: 10^6 CFU/ml); format: functional
# In short: (§3)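 Time-kill assay. […] Aliquots taken at fixed intervals were serially diluted and plated on Mueller-Hinton agar. CFU were counted after 24 h at 37 °C. Two independent experiments, each in triplicate.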
# Plasma [10] = assay: Stability in human plasma assessed as compound degradation after 1 hr by RP-HPLC analysis; format: ADME, cell-free
# In short: (§4)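 Compound (1 mg/mL stock in water; 50 µL) added to 1 mL fresh heparinized human plasma and held at 37 °C. Samples taken at 30 min, 1, 2, 6, 12 and 24 h. Proteins precipitated with 95% ethanol, cooled at 4 °C for 15 min and centrifuged at 18,000 g. Supernatant analyzed by RP-HPLC with UV detection at 280 nm.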
# Staphylococcus aureus [11] = assay: Induction of membrane damage in Staphylococcus aureus at 4 times MIC after 2 hrs by DAPI/propidium iodide staining based fluorescence microscopy; format: functional, organism-based
# In short: (§5)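 Stained with PI (5 µg/mL) for 15 min in the dark at 0 °C, washed, then DAPI (10 µg/mL) for 15 min in the dark at 0 °C. Untreated cells processed identically as controls. Imaged by fluorescence microscopy with a 60× oil objective.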
# Staphylococcus aureus [12] = assay: Bactericidal activity against Staphylococcus aureus MTCC 3160 assessed as number of bacteria at 4 times MIC measured within 30 mins by time kill assay (reference value: 10^6 CFU/ml); format: functional; in short: as §3
# [13] = Proteolytic stability assessed as trypsin (unknown origin)-mediated compound degradation after 36 hrs by RP-HPLC analysis; format: ADME; details: human
# In short: (§6)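 Compound at 1 mg/mL in 0.1 M NH4HCO3 (pH 8.2) combined with trypsin or α-chymotrypsin solution (1 mg enzyme per 50 mL of the same buffer) at 37 °C. Aliquots taken over time and quenched with 10% formic acid. Remaining compound quantified by C18 RP-HPLC. An enzyme-free control was run for each test.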
# [14] = Stability in human plasma assessed as compound degradation after 2 hrs by RP-HPLC analysis; format: ADME, cell-free; details: read-out: Drug degradation; in short: as §4
# HaCaT [15] = assay: Cytotoxicity against human HaCaT cells assessed as decrease in cell viability after 24 hrs by MTT assay; format: cell-based
# In short: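 HaCaT keratinocytes grown as a monolayer in DMEM with 10% FBS and penicillin/streptomycin, 37 °C, 5% CO2. Seeded 24 h, then exposed to compound for 24 h. MTT (5 mg/mL stock in PBS) added for 4 h; formazan dissolved in isopropanol and read at 570 nm. Growth inhibition calculated relative to medium-only controls. Two independent experiments in triplicate.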
# HaCaT [16] = assay: Cytotoxicity against human HaCaT cells at 100 to 500 ug/ml after 24 hrs by LDH release assay; format: cell-based
# In short: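 HaCaT cells (DMEM with 10% FBS, 37 °C, 5% CO2) seeded for 24 h, then treated with varying concentrations for 24 h. LDH measured at 490 nm in both supernatant and trypsinized cell lysate with a non-radioactive kit. % release = supernatant/(supernatant + lysate) × 100. Two independent experiments in triplicate.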
# trypsin = assay: (§7) Proteolytic stability assessed as trypsin (unknown origin)-mediated compound degradation by measuring compound remaining after 4 days by RP-HPLC analysis; format: ADME; details: human, trypsin; read-out: Stability; in short: as §6
# Staphylococcus aureus [17] = assay: Antibacterial activity against methicillin-resistant Staphylococcus aureus ATCC BAA-1720 assessed as growth inhibition after 18 hrs by CLSI microdilution broth assay; format: functional; details: ATCC BAA-1720, 18 h; in short: as §2
# Escherichia coli [18] = assay: Induction of membrane damage in Escherichia coli at 4 times MIC after 2 hrs by DAPI/propidium iodide staining based fluorescence microscopy; format: functional, organism-based; in short: as §5
# alpha chymotrypsin = assay: Proteolytic stability assessed as alpha chymotrypsin (unknown origin)-mediated compound degradation by measuring compound remaining after 4 days by RP-HPLC analysis; format: ADME; details: human, read-out: Stability; in short: as §6
# [19] = Proteolytic stability assessed as alpha chymotrypsin (unknown origin)-mediated compound degradation after 24 hrs by RP-HPLC analysis; format: ADME; details: human; in short: as §6
# Plasma [20] = assay: Stability in human plasma assessed as compound degradation after 24 hrs by RP-HPLC analysis; format: ADME, cell-free; details: 24 h; in short: as §4
# Pseudomonas aeruginosa = assay: Antibacterial activity against Pseudomonas aeruginosa MTCC 2295 assessed as growth inhibition after 18 hrs by CLSI microdilution broth assay; format: functional; details: MTCC 2295, 18 h
# Lipid bilayer [21] = assay: Membrane permeabilization in bacterial membrane model consisting large unilamellar vesicle of dipalmitoylphosphatidylcholine:dipalmitoylphosphatidylglycerol at ratio of 7:3 assessed as calcein release at 15 ug/ml after 20 mins by fluorescence assay; format: cell membranes; in short: as §1
# [22] = Selectivity ratio of HC50 for hemolysis in human RBC to MIC for Staphylococcus aureus
# Lipid bilayer [23] = assay: Membrane permeabilization in bacterial membrane model consisting large unilamellar vesicle of dipalmitoylphosphatidylcholine:dipalmitoylphosphatidylglycerol at ratio of 7:3 assessed as calcein release at 5 ug/ml after 50 mins by fluorescence assay; format: cell membranes; in short: as §1
# Staphylococcus aureus [24] = assay: Antibacterial activity against methicillin-resistant Staphylococcus aureus ATCC BAA-1720 assessed as growth inhibition treated for 16 days by two-fold dilution assay; format: functional, organism-based
# In short: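 Serial-passage resistance study. Start from the initial MIC by broth microdilution, then expose cells to doubling dilutions in triplicate wells. After each 18 h incubation, pool the wells with the highest concentration still showing visible growth and re-inoculate at about 2 × 10^6 CFU/mL.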
# Lipid bilayer [25] = assay: Membrane permeabilization in bacterial membrane model consisting large unilamellar vesicle of dipalmitoylphosphatidylcholine:dipalmitoylphosphatidylglycerol at ratio of 7:3 assessed as calcein release at 15 ug/ml after 90 mins by fluorescence assay; format: cell membranes; in short: as §1
# [26] = as §7; format: ADME; details: human, 96 h; in short: as §6
# Lipid bilayer [27] = assay: Membrane permeabilization in bacterial membrane model consisting large unilamellar vesicle of dipalmitoylphosphatidylcholine:dipalmitoylphosphatidylglycerol at ratio of 7:3 assessed as calcein release at 5 ug/ml after 90 mins by fluorescence assay; format: cell membranes; in short: as §1
Structure (SMILES),MIC (Escherichia coli [1]) [µg/mL],Retention_time [2] [min],Activity [3],Activity (Lipid bilayer [4]),HC10 [5] [µg/mL],HC50 at 1 h [5] [µg/mL],MIC (Bacillus subtilis) [µg/mL],inhibition (Staphylococcus aureus [6]),MIC [7] [µg/mL],MIC (Staphylococcus aureus [8]) [µg/mL],CFU/ml (Escherichia coli [9]),Activity (Staphylococcus aureus [11]),CFU/ml (Staphylococcus aureus [12]),Activity (HaCaT [15]),Activity (HaCaT [16]),MIC (Staphylococcus aureus [17]) [µg/mL],Activity (Escherichia coli [18]),remaining at 96 h (alpha chymotrypsin) [%],Stability [19],Stability (Plasma [20]),further results
N=C(N)NCCCC(NC(=O)C(Cc1c[nH]c2ccccc12)NC(=O)c1cccc(NC(=O)C(Cc2c[nH]c3ccccc23)NC(=O)C(CCCNC(=N)N)NC(=O)C(N)Cc2c[nH]c3ccccc23)c1)C(N)=O (stereo not given) (H-WRW[3Abz]WR-NH2; configuration not given here),7.5,27.34,inactive,Dose-dependent effect,80,310,20,Active,5,5,1000,Active,1000,Dose-dependent effect,Toxic,5.5,Active,70,Stable,Stable,Stability (Plasma [10]): Stable; Stability [13]: Stable; metabolised at 2 h [14]: 6.58%; remaining at 96 h (trypsin): 65%; MIC (Pseudomonas aeruginosa): 12.5 µg/mL; Activity (Lipid bilayer [21]): 47%; Selectivity ratio [22]: 62; Activity (Lipid bilayer [23]): 19%; inhibition (Staphylococcus aureus [24]): Active
NCCCC(NC(=O)C(Cc1c[nH]c2ccccc12)NC(=O)c1cccc(NC(=O)C(Cc2c[nH]c3ccccc23)NC(=O)C(CCCN)NC(=O)C(N)Cc2c[nH]c3ccccc23)c1)C(N)=O (stereo not given) (H-W[Orn]W[3Abz]W[Orn]-NH2; configuration not given here),20,25.378,inactive,Dose-dependent effect,100,390,25,Active,6.25,6.25,1000,Active,1000,Dose-dependent effect,Toxic,5,Active,70,Stable,Stable,Activity (Lipid bilayer [25]): 48%; Stability [26]: Stable; MIC (Pseudomonas aeruginosa): 15.5 µg/mL; Activity (Lipid bilayer [27]): 23%; Selectivity ratio [22]: 62.4; inhibition (Staphylococcus aureus [24]): Active
